An excerpt weighted towards active compounds, which were near 3.7% of everything screened.
KCNQ1 block = inhibitors of human KCNQ1 channel, primary screen, cell-based, thallium flux, high-throughput; CHO-K1 KCNQ1, FluxOR thallium flux fluorescence; stronger effect = higher value; hit rate 1.3% among 310,000; B-score at 10 µM; AID 2642, 2010; Potassium voltage-gated channel subfamily KQT member 1 (Homo sapiens), P51787;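 active means compounds whose thallium flux B-score, printed positive for inhibition, exceeds three library SD while starting fluorescence stays within three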;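 further: channel opened by potassium depolarization with thallium stimulus after 20 min compound exposure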
KCNQ1 act = potentiators or activators of KCNQ1 channel, primary screen, cell-based, thallium flux, high-throughput; Potassium voltage-gated channel subfamily KQT member 1 (Homo sapiens), P51787; CHO-K1 KCNQ1, thallium flux FluxOR fluorescence; stronger effect = higher value; B-score at 10 µM; hit rate 0.35% among 310,000;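 active means fluorescence ratio B-score, a plate-corrected score, at least three library SD, with initial intensity B-score within 5 SD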
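Doses: Single concentration per compound, DMSO matched to controls | Test system: KCNQ1-transfected CHO-K1 cells | Timing: 90 min dye loading and 20 min compound exposure, both at room temperature | Measured by: Kinetic FluxOR thallium fluorescence, 10-s 1-Hz baseline, 110-s post-stimulus read | Medium: Assay buffer with matched DMSO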
Kir21 block = inhibitors of mouse Kir2.1 inward-rectifier potassium channel; hit rate 0.85% among 310,000; HEK293-Kir2.1, FluxOR thallium flux fluorescence; stronger effect = lower value; Inward rectifier potassium channel 2 (Mus musculus), P35561; B-score at 10 µM; AID 1672, 2009;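 active means fluorescence ratio B-score at or below minus 3 SD of library scores, with starting-brightness B-score within 2 SD, cut at about -4.2 in these data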;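 further: channel flux triggered by added potassium and thallium sulfate stimulus; B-score of peak minus minimum fluorescence over baseline after thallium stimulus; more negative B-score means stronger Kir2.1 block with less thallium influx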
KCNK3 block = human KCNK3 channel inhibitors, primary screen, CHO cells, FluxOR thallium flux, B-score | Potassium channel subfamily K member 3 (Homo sapiens), O14649 | FluxOR fluorescence; stronger effect = lower value | B-score at 10 µM | hit rate 0.84% among 340,000 | AID 602410, 2012;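 active means B-score under library mean minus 4 SD, starting fluorescence ratio at most library mean plus 5 SD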;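 further: more negative B-score means stronger inhibition of thallium flux through KCNK3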
KCNK9 inh = KCNK9 potassium channel inhibitors, primary screen, HEK293 cells, thallium flux. Potassium channel subfamily K member 9 (Homo sapiens), Q9NPC2. B-score at 10 µM. FluxOR thallium flux fluorescence; stronger effect = lower value. hit rate 1.2% among 310,000;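 active means ratio B-score over 3 SD below the library mean, with starting fluorescence within 5 SD of its mean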;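 further: negative B-score means less thallium flux so channel inhibition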
hERG rescue = hERG rescue from dofetilide block, primary screen, cell-based, CHO-hERG, FluxOR thallium flux, dofetilide IC70 | Voltage-gated inwardly rectifying potassium channel KCNH2 (Homo sapiens), Q12809 | dofetilide IC70 present | hit rate 0.51% among 310,000 | activation (rescue from dofetilide block), less the hit threshold, % at 10 µM;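 active means activation above the mean of controls blocked by dofetilide plus 5 SD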;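 further: thallium influx through hERG after potassium depolarization seen as dye fluorescence rise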
Target sequence (Q12809 whole entry, looked up): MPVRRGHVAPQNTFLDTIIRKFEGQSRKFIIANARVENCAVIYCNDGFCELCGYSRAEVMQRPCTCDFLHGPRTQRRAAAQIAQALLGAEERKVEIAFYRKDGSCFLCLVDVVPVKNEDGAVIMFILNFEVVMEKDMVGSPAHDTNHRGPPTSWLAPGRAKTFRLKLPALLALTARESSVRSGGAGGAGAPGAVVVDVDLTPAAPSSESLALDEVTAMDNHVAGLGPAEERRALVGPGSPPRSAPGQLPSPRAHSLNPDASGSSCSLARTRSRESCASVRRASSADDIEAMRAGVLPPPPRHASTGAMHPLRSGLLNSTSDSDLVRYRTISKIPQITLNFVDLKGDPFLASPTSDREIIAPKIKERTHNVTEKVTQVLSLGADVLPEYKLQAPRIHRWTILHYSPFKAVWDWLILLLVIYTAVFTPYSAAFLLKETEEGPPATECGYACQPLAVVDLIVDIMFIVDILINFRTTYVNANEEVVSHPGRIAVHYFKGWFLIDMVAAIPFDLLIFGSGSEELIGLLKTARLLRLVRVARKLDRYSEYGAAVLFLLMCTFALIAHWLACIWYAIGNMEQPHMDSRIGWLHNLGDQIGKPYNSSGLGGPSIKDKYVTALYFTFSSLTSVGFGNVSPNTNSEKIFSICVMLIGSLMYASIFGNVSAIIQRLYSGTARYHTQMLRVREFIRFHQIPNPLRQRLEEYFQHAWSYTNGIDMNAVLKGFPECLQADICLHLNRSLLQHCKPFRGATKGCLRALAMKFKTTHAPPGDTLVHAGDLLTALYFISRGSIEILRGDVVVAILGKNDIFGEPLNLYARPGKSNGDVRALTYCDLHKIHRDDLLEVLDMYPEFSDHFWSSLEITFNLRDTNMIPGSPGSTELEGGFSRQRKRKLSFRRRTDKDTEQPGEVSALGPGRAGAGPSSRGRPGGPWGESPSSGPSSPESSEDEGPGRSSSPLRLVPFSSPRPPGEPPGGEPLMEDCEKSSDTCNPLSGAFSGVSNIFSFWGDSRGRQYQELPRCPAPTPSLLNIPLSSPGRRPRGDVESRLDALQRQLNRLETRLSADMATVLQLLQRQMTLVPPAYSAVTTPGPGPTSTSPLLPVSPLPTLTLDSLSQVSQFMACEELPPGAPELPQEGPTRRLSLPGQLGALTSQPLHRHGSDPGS
KCNK9 inh conf = KCNK9 potassium channel inhibitors, confirmation, HEK293 cells, thallium flux, duplicate. hit rate 43% among 4,900. FluxOR thallium flux fluorescence. inhibition, % at 10 µM. AID 492992, 2010. shares compounds with KCNK9 inh;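 active means thallium signal inhibited by more than 5 SD of the compound-free buffer control wells, on both duplicate plates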;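 further: 0% = assay buffer control wells without compound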
Kir21 sel = mouse Kir2.1 channel inhibition, confirmation, selectivity assay for KCNK9 modulator project, cell-based, HEK293, thallium flux | shares compounds with KCNK9 inh | inhibition, % at 10 µM | Kir2.1 cells, FluxOR thallium flux fluorescence | hit rate 4% among 4,900;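 active means thallium signal drop more than 5 SD beyond the mean of the no-compound control wells, seen in both duplicate plates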;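 further: signal is fluorescence rise after thallium addition divided by baseline fluorescence; plate controls were assay buffer only for no effect and full block by chlorpromazine control for full effect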
KCNK9 uninduced = thallium flux in non-induced HEK293 cells, confirmation, counter-screen for KCNK9 inhibitor project, cell-based, second counter screen, non-induced KCNK9-HEK293; shares compounds with KCNK9 inh; FluxOR thallium flux; inhibition, % at 10 µM; hit rate 40% among 4,900; AID 492997, 2010;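 active means thallium signal drop beyond 5 SD of the untreated control mean, on both duplicate plates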;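 further: plate controls were buffer only IC0 wells for no effect and SID17386958 at its maximal inhibitory level for full effect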
Starred values were filed as active, the others as inactive; i = inactive; / = no result given; ! = repeats disagree.

SMILES	KCNQ1 block	KCNQ1 act	Kir21 block	KCNK3 block	KCNK9 inh	hERG rescue	KCNK9 inh conf	Kir21 sel	KCNK9 uninduced
C=CCC1C=C(Cc2ccccc2)CC(CC=C)N1 (stereo not drawn)	i	i	-4.1	i	i	-5	/	/	/
CC1c2cc3c(cc2CCN1C(=O)c1ccc(Cl)cc1)OCCCO3 (stereo not drawn)	i	i	-0.05	i	-9.9*	-7	56%*	i	29%*
Cc1cc2c(cc1C)N(C(=O)CSC1=NCCS1)C(C)(C)c1ssc(=S)c1-2	i	i	1.6	i	-8.6*	-10	50%*	i	31%*
CNC(=S)NCc1ccc2[nH]c3c(c2c1)CCCC3	i	i	-0.13	i	i	-25	/	/	/
Cc1c(C(=O)NCCSCc2c(F)cccc2Cl)cnn1-c1ccc(Cl)cc1	i	i	-1.1	i	i	-10	i	i	i
O=C(COc1ccc(-c2nnco2)cc1)N1CCOCC1	/	/	/	i	/	/	/	/	/
O=C(CN1C(=O)/C(=C/c2ccccc2)SC1=S)N1CCN(CCc2ccccn2)CC1	i	i	1.1	i	i	-8	/	/	/
CC(C)c1ccc(NC(=O)CN2C(=O)NC3(CCCC3)C2=O)cc1	i	i	1.2	i	i	-6	/	/	/
CC[n+]1c(/C=C/c2ccc(N(C)C)cc2)ccc2ccccc21	i	i	-14*	i	-12*	-25	60%*	85%*	60%*
COc1cc2nc(Nc3ccc(C)c(Cl)c3)nc(N)c2cc1OC	i	i	-0.1	i	-16*	-5	i	i	i
Nc1nc(N)c2[nH]c(=S)[nH]c2n1	/	/	/	i	/	/	/	/	/
Cc1ccc(-c2csc(NC(=O)c3cccc(S(=O)(=O)N4CCN(C)CC4)c3)n2)cc1	i	i	0.25	i	i	-4	/	/	/
Cc1[nH]n(C(N)=S)c(=O)c1N=Nc1cccc([N+](=O)[O-])c1C	i	i	0.44	i	i	-9	i	i	i
CCNC(=O)C(=O)Nc1ccc2c(c1)N(S(=O)(=O)c1cccs1)CCC2	i	i	0.52	i	i	-15	/	/	/
CC(NC(=O)CCCCCCN1C(=O)c2ccccc2C1=O)c1ccc2c(c1)CCCC2 (stereo not drawn)	i	i	0.43	i	i	-4	i	i	i
Cc1cc(C)c2c(c1)-c1c(ssc1=S)C(C)(C)N2C(=O)CSc1nncn1C	i	i	-3.8	i	i	-6	/	/	/
C=CCc1cccc(CNn2cnnc2)c1O	i	i	-0.32	i	i	-4	/	/	/
CCCN(CCC)S(=O)(=O)c1cccc(-c2csc(C)n2)c1	i	i	-2.7	i	i	-17	i	28%*	i
CCC(C)(C)n1nnnc1C(c1cccnc1)N1CCN(c2cccc(C(F)(F)F)c2)CC1 (stereo not drawn)	i	i	-0.78	i	-11*	-9	32%*	i	i
COC(=O)CCN1CCC2CC1c1cc(-c3cccc(C)c3)ccc12 (stereo not drawn)	/	/	/	i	/	/	/	/	/
O=C(NCc1ccccc1)[C@]1(C(F)(F)F)C[C@H](CCc2ccccc2)CCCO1	i	i	-1.5	i	i	-8	i	i	i
CCC(=O)OC1(C(C)=O)CCC2C3CCC4=CC(=O)CCC4(C)C3CCC21C (stereo not drawn)	/	/	/	i	/	/	/	/	/
CCOC(=O)N1CCN(CC(O)COc2ccccc2C(C)C)CC1 (stereo not drawn)	i	i	0.17	i	i	-6	/	/	/
O=C(NNC(=S)Nc1cccc(C(F)(F)F)c1)c1ccc(Cl)cc1Cl	8*	i	-0.61	i	i	-7	i	i	i
Cc1ccc2nc(NCC(=O)NN)nc(-c3ccccc3)c2c1	i	i	1.4	i	i	-5	i	i	i
SMILES	KCNQ1 block	KCNQ1 act	Kir21 block	KCNK3 block	KCNK9 inh	hERG rescue	KCNK9 inh conf	Kir21 sel	KCNK9 uninduced
Nc1ccc(C2(c3ccc(N)cc3)OC(=O)c3ccccc32)cc1	i	i	0.24	i	i	-4	/	/	/
CC1(C)CC(C(CCN(Cc2ccccc2)C(=O)c2ccco2)c2ccc(F)cc2)CCO1 (stereo not drawn)	i	i	1.4	i	-10*	-13	67%*	i	50%*
c1coc(C2Nc3cccc4cccc(c34)N2)c1	i	i	0.39	/	i	-12	/	/	/
CCOc1ccc(C(C(=O)NC2CCCC2)N(Cc2ccccc2)C(=O)c2nsc(Cl)c2Cl)cc1 (stereo not drawn)	i	i	-0.6	i	-15*	-6	72%*	i	40%*
CC1CCN(C(=O)CN2C(=O)NC3(CCC(C)CC3)C2=O)CC1 (stereo not drawn)	/	/	/	i	/	/	/	/	/
CCN(C(=O)CSc1nc2scc(-c3ccccc3)c2c(=O)n1N)C1CCS(=O)(=O)C1 (stereo not drawn)	/	/	/	i	/	/	/	/	/
Cc1ccc(NC(=S)N2CCCN(Cc3ccc(F)cc3)C2)c(C)c1	i	i	-3.4	i	i	-4	/	/	/
Cc1nn2c(N3CCCC3)cc(C(C)C)nc2c1-c1ccccc1	i	i	-0.33	i	-8.3*	-12	58%*	i	45%*
C#CCSc1nc(-c2ccccc2)cc(C(F)(F)F)c1C#N	i	i	0.34	i	-14*	-9	37%*	i	26%*
COCCC1CCCCN1Cc1cn(-c2ccccc2)nc1-c1ccc2c(c1)OCO2 (stereo not drawn)	i	i	-0.77	i	i	-12	i	i	i

Bioassay records deposited in PubChem BioAssay by Johns Hopkins Ion Channel Center.
